M5 PAM: potentiates acetylcholine response at human M5 receptor; actives 0.3% (n = 360,000); activation, % at 3 µM; P08912; AID 624038; CHO-K1 hM5, Fluo-8 calcium, ACh EC20 PAM; 0% = ACh EC20, 100% = ACh EC100;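 active means activation above the run cutoff, the mean activation of all test compounds plus 3 SD, cut at about 18% in these data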
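Assay system: CHO-K1 hM5 cells / Incubation: Fluo-8 loading 80 min at 37 °C plus 30 min room temperature / Technique: Fluo-8 calcium dye fluorescence, kinetic read / Repeats: single replicate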
M4 PAM: CHRM4 positive allosteric modulation; actives 0.4% (n = 360,000); AID 624126; CHO-K1 hM4/Gqi5, Fluo-8 calcium fluorescence, ACh EC20; 0% = ACh EC20, 100% = maximal ACh; activation, % at 3 µM; P08173;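 active means activation above its plate's cutoff, the mean activation of sample wells plus 3 SD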
Target sequence (P08173 whole entry, looked up): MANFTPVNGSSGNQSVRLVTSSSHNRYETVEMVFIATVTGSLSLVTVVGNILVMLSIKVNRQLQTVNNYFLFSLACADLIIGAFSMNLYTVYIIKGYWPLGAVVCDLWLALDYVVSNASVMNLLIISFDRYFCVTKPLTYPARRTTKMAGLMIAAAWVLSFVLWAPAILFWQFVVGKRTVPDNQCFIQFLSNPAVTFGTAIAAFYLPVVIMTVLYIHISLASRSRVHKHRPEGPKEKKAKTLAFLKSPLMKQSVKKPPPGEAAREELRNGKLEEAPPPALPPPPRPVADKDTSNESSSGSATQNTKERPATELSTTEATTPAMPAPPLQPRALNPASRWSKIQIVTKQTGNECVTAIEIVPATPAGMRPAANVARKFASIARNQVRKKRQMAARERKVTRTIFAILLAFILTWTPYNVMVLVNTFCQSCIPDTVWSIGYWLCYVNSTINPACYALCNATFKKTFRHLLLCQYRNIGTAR
M5 ag: agonists of human muscarinic M5 receptor (CHRM5) | P08912 | actives 0.19% (n = 360,000) | CHO-K1 hM5 cells, Fluo-8 calcium fluorescence; 0% DMSO wells, 100% maximal acetylcholine response | activation, % at 3 µM;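 active means activation above the run's mean over test compounds plus 3 SD, cut at about 23% in these data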;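 further: signal is peak over basal fluorescence ratio across the kinetic read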
M5 antag: blocks acetylcholine activation of human M5 receptor | CHO-hM5 cells, Fluo-8 calcium fluorescence, ACh EC80 | inhibition, % at 3 µM | actives 0.59% (n = 360,000) | AID 624040;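 active means inhibition above a per-plate cutoff, the mean of that plate's test compounds plus 3 SD, cut at about 27% in these data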;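 further: 0% = acetylcholine EC80 with DMSO and 100% = DMSO without agonist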
CHRM4 agonist: agonists of human muscarinic M4 receptor (CHRM4) | P08173 | CHO-K1 hM4/Gqi5, Fluo-8 calcium fluorescence; vehicle 0%, full acetylcholine response 100% | activation, % at 3 µM | actives 0.14% (n = 360,000) | AID 624127;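 active means activation above the run mean over all test wells plus 3 SD, cut at about 32% in these data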;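 further: peak over basal fluorescence ratio per well then scaled between controls; 0% = DMSO wells and 100% = acetylcholine at EC100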
CHRM4 antagonist: CHRM4 antagonism in calcium assay | P08173 | CHO-hM4 cells, ACh EC80, Fluo-8 calcium fluorescence | inhibition, % at 3 µM | actives 0.73% (n = 360,000);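 active means inhibition above its plate's cutoff, the mean inhibition of sample wells plus 3 SD, cut at about 27% in these data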;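 further: 0% = acetylcholine EC80 with DMSO and 100% = DMSO without agonist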
* = called active by the depositor. Hits are enriched below; roughly 1.8% of the tested compounds scored in any of these assays.

SMILES	M5 PAM	M4 PAM	M5 ag	M5 antag	CHRM4 agonist	CHRM4 antagonist
COc1ccc(CN2CCN(C(=O)Cn3nc(C)n4cccc4c3=O)CC2)c(OC)c1OC	-4	5	-3	10	1	-2
COc1ccc(-c2[nH]ncc2Oc2ccccc2OC)c(O)c1	-3	19*	1	-2	2	-19
CCc1sc(C(=O)Nc2ccc3c(c2)OCO3)cc1C	-2	7	-4	3	0	-7
O=C(CC1C(=O)NCCN1Cc1ccc(F)cc1)NC1CCCCCCC1 (stereo not given)	-4	-15	-7	-1	2	45*
CC1=CC(C)(C)N(C(=O)CNC2CCCCC2)c2cc(C)ccc21	-33	-25	-13	40*	1	47*
O=C(NCc1ccccc1)NC1(C(=O)N2CCOCC2)CCCCC1	42*	-1	-3	-8	0	24
CCOC(=O)c1c(NC(=O)c2ccco2)sc2c1CCCCC2	-1	4	1	9	-2	-1
CSc1ccc2c(c1)C(N1CCN(C)CC1)Cc1ccccc1S2 (stereo not given)	-18	-18	4	70*	25	55*
O=[N+]([O-])c1cc(C(F)(F)F)ccc1SCC(O)CO (stereo not given)	26*	14	9	17	2	-13
CC(=O)OCC(=O)[C@@]1(OC(C)=O)[C@@H](C)C[C@H]2[C@@H]3C[C@H](F)C4=CC(=O)C=C[C@]4(C)[C@@]3(F)[C@@H](O)C[C@@]21C	-16	-15	0	9	1	41*
Cc1ccc(N/N=C2\CS(=O)(=O)N(C)c3ccsc32)cc1	-9	0	-6	1	1	8
Cc1ccc([N+](=O)[O-])c(OCCCN2CCC(Cc3ccccc3)CC2)c1	-18	-18	8	22	39*	15
O=C(NCc1ccccc1Cl)C(=O)c1cn(CC(=O)N2CCOCC2)c2ccccc12	23*	2	13	20	8	-13
CCS(=O)(=O)N1CCC(NC(C)=O)(c2ccccc2)CC1	-4	-2	-2	2	0	9
Cc1ccc(C(=O)N2CCc3cc4c(cc3C2C)OCCCO4)cc1 (stereo not given)	1	-16	-6	1	6	0
Nc1nc(N)c(N=O)c(Nc2cccc(Cl)c2)n1	-1	5	45*	-7	7	-9
OC(CCCN1CCCCC1)(c1ccccc1)c1ccc(C(F)(F)F)cc1 (stereo not given)	-31	-11	-12	13	5	50*
O=C(O)C1CCCCC1C(=O)NCCCn1ccnc1 (stereo not given)	-1	-7	-2	1	0	16
COc1ccc(OC(C)C(=O)Nc2cccc(OC)c2)cc1 (stereo not given)	19*	5	-6	-12	0	-14
CC1(C)CC(=O)C(CC(=O)c2ccccc2)=C(NN=C(N)N)C1	-2	1	0	4	1	1
O=c1c2ccccc2c(=O)n2n1Cc1ccccc1C2	6	7	2	1	2	-8
CCN(CC(=O)Nc1ccc(NC(C)=O)cc1)C(=O)CCCN1C(=O)c2ccccc2C1=O	4	0	0	7	-1	11
c1coc(CN(Cc2ccco2)c2ncnc3c2oc2ccccc23)c1	-23	-23	4	32*	7	37*
CC(C)NC(=S)NC(c1ccccc1)(c1ccccc1)c1ccccc1	-17	-9	-13	-2	-3	-10
O=S1(=O)CC(N2CCN(Cc3ccccc3F)CC2)CN1Cc1cn(Cc2cccc(Cl)c2)nn1 (stereo not given)	-6	-8	1	3	6	-1
SMILES	M5 PAM	M4 PAM	M5 ag	M5 antag	CHRM4 agonist	CHRM4 antagonist
COc1ccc2c(c1)C=C(CN1CCN(C3CCCC3)C(CCO)C1)CO2 (stereo not given)	-20	-20	-16	5	1	73*
CC(=O)Nc1ccc2c(c1)Cc1cc(N3C(=O)C=CC3=O)ccc1-2	-16	-7	-8	16	5	33*
CC(NC=C1C(=O)OC(C)(C)OC1=O)C(=O)O (stereo not given)	-4	5	-1	-2	1	-1
O=c1[nH]c(-c2ccccc2)nc(CN2CCCCC2)c1O	0	21*	0	-2	1	-15
COc1cccc(OC2(C)CCN(Cc3ccc(-c4ccccn4)cc3)C2)c1 (stereo not given)	-8	-10	-2	4	4	6
O=C(Cc1cccs1)NCCS(=O)(=O)N1CCN(c2ccccc2F)CC1	2	2	-1	-3	5	-1
COc1ccc(O)c(C(=O)/C=C/c2cc3ccccc3o2)c1	5	19*	-1	4	1	-16
CC(C)C(O)(C#CCN1CCCCC1)c1ccccc1 (stereo not given)	-15	-35	-6	98*	1	98*
Cc1cc(C)nc(NS(=O)(=O)c2ccc(NC(=O)CSc3nc4ccccc4[nH]3)cc2)n1	2	11	-3	0	0	-1
CN(CC(=O)Nc1cccc(F)c1)C(=O)CCC1CCCCC1	7	18*	1	-6	2	-3
Cc1ccc(-c2nc3sc(C(N)=O)c(N)c3c3c2CCCC3)cc1	-12	-18	0	10	-2	99*
OC(C#CCCN1CCCCC1)(c1ccccc1)c1ccccc1	-32	-17	-20	100*	1	95*
O=c1cc(O)c2c(=O)[nH]c(=O)n(-c3ccccc3)c2[nH]1	-3	16*	-5	5	2	8
COc1ccc(NC(=O)COC(=O)CC2CC3CCC2C3)c([N+](=O)[O-])c1 (stereo not given)	2	21*	1	-6	0	1
CC[C@]12c3[nH]c4ccc(OC)cc4c3CCN1C(=O)C(CC(=O)NCc1ccc(OC)c(OC)c1)C[C@@H]2C(=O)N1CCN(C(=O)C2CC2)CC1 (stereo not given in full)	3	-12	1	-13	-1	29*
CCCCOc1cc(NCc2ccccc2)c2ncn(C(C)C)c2c1	13	29*	13	8	11	-23
CCCN(CC(=O)Nc1ccccc1C)C(=O)C1CCN(C(=O)Nc2ccccc2)CC1	-7	21*	0	11	2	-19
